In ChEMBL document CHEMBL1926577, “Novel 1,3,4-heterodiazole analogues: synthesis and in-vitro antitumor activity” (2012):
Active and inactive are the calls of the source. The calls are words filed in the database; no cut-off is given here.

What was measured:
Format in all cases: functional
[1] = test system: RPMI-8226; test: Growth inhibition of human RPMI8226 cells at 10 uM after 48 hrs by coulter counter method; conditions: RPMI-8226, 48 h, read-out: GI
In short: (§1)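 NCI 60-cell-line panel, single dose. Compound dissolved first in DMSO, then diluted in phosphate-buffered saline so that every final dilution held under 1% DMSO. Duplicate wells received cells at 6 × 10⁴ cells/ml. Controls held PBS/DMSO at the same dilution. Plates were incubated 48 h at 37 °C under 5% CO₂. Cells were then diluted 10-fold in saline and counted on a Coulter counter, with counts corrected for the dilution. Results are given as percent growth inhibition.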

[2] = test system: BT-549; test: Growth inhibition of human BT549 cells at 10 uM after 48 hrs by coulter counter method; conditions: BT-549, 48 h, read-out: GI; in short: as §1
[3] = test system: IGROV-1; test: Growth inhibition of human IGROV1 cells at 10 uM after 48 hrs by coulter counter method; in short: as §1
[4] = test system: CCRF-CEM; test: Growth inhibition of human CCRF-CEM cells at 10 uM after 48 hrs by coulter counter method; conditions: read-out: GI; in short: as §1
[5] = test system: T47D; test: Growth inhibition of human T47D cells at 10 uM after 48 hrs by coulter counter method; conditions: read-out: GI; in short: as §1
[6] = test system: Malme-3M; test: Growth inhibition of human MALME-3M cells at 10 uM after 48 hrs by coulter counter method; conditions: read-out: GI; in short: as §1
[7] = test system: SNB-75; test: Growth inhibition of human SNB75 cells at 10 uM after 48 hrs by coulter counter method; conditions: SNB-75, 48 h, read-out: GI; in short: as §1
[8] = test system: NCI/ADR-RES; test: Growth inhibition of human NCI/ADR-RES cells at 10 uM after 48 hrs by coulter counter method; conditions: read-out: GI; in short: as §1
[9] = test system: SF-268; test: Growth inhibition of human SF268 cells at 10 uM after 48 hrs by coulter counter method; conditions: SF-268, 48 h, read-out: GI; in short: as §1
[10] = test system: LOX IMVI; test: Growth inhibition of human LOXIMVI cells at 10 uM after 48 hrs by coulter counter method; in short: as §1
[11] = test system: A498; test: Growth inhibition of human A498 cells at 10 uM after 48 hrs by coulter counter method; conditions: A498, 48 h, read-out: GI; in short: as §1
[12] = test system: NCI-H23; test: Growth inhibition of human NCI-H23 cells at 10 uM after 48 hrs by coulter counter method; conditions: NCI-H23, 48 h, read-out: GI; in short: as §1
[13] = test system: MDA-MB-468; test: Growth inhibition of human MDA-MB-468 cells at 10 uM after 48 hrs by coulter counter method; conditions: MDA-MB-468, 48 h, read-out: GI; in short: as §1
[14] = test system: MCF7; test: Growth inhibition of human MCF7 cells at 10 uM after 48 hrs by coulter counter method; conditions: MCF7, 48 h, read-out: GI; in short: as §1
[15] = test system: CAKI-1; test: Growth inhibition of human Caki1 cells at 10 uM after 48 hrs by coulter counter method; in short: as §1
[16] = test system: SN12C; test: Growth inhibition of human SN12C cells at 10 uM after 48 hrs by coulter counter method; conditions: read-out: GI; in short: as §1
[17] = test system: ACHN; test: Growth inhibition of human ACHN cells at 10 uM after 48 hrs by coulter counter method; conditions: read-out: GI; in short: as §1
[18] = test system: SK-MEL-2; test: Growth inhibition of human SK-MEL-2 cells at 10 uM after 48 hrs by coulter counter method; conditions: SK-MEL-2, 48 h, read-out: GI; in short: as §1
[19] = test system: UACC-257; test: Growth inhibition of human UACC257 cells at 10 uM after 48 hrs by coulter counter method; conditions: UACC-257, 48 h, read-out: GI; in short: as §1
[20] = test system: MDA-MB-435; test: Growth inhibition of human MDA-MB-435 cells at 10 uM after 48 hrs by coulter counter method; conditions: MDA-MB-435, 48 h, read-out: GI; in short: as §1
[21] = test system: K562; test: Growth inhibition of human K562 cells at 10 uM after 48 hrs by coulter counter method; conditions: K562, 48 h, read-out: GI; in short: as §1
[22] = test system: SNB-19; test: Growth inhibition of human SNB19 cells at 10 uM after 48 hrs by coulter counter method; conditions: SNB-19, 48 h, read-out: GI; in short: as §1
[23] = test system: HCT-15; test: Growth inhibition of human HCT15 cells at 10 uM after 48 hrs by coulter counter method; conditions: HCT-15, 48 h, read-out: GI; in short: as §1
[24] = test system: M14; test: Growth inhibition of human M14 cells at 10 uM after 48 hrs by coulter counter method; conditions: M14, 48 h, read-out: GI; in short: as §1
[25] = test system: SF-295; test: Growth inhibition of human SF295 cells at 10 uM after 48 hrs by coulter counter method; conditions: SF-295, 48 h, read-out: GI; in short: as §1
[26] = test system: TK-10; test: Growth inhibition of human TK10 cells at 10 uM after 48 hrs by coulter counter method; conditions: TK-10, 48 h, read-out: GI; in short: as §1
[27] = test system: UACC-62; test: Growth inhibition of human UACC62 cells at 10 uM after 48 hrs by coulter counter method; conditions: UACC-62, 48 h, read-out: GI; in short: as §1
[28] = test system: UO-31; test: Growth inhibition of human UO31 cells at 10 uM after 48 hrs by coulter counter method; in short: as §1
[29] = test system: SR; test: Growth inhibition of human SR cells at 10 uM after 48 hrs by coulter counter method; conditions: read-out: GI; in short: as §1
[30] = test system: 786-0; test: Growth inhibition of human 786-0 cells at 10 uM after 48 hrs by coulter counter method; conditions: 786-0, 48 h, read-out: GI; in short: as §1
[31] = test system: EKVX; test: Growth inhibition of human EKVX cells at 10 uM after 48 hrs by coulter counter method; conditions: read-out: GI; in short: as §1
[32] = test system: HT-29; test: Growth inhibition of human HT-29 cells at 10 uM after 48 hrs by coulter counter method; conditions: HT-29, 48 h, read-out: GI; in short: as §1
[33] = test system: PC-3; test: Growth inhibition of human PC3 cells at 10 uM after 48 hrs by coulter counter method; conditions: PC-3, 48 h, read-out: GI; in short: as §1
[34] = test system: A549; test: Growth inhibition of human A549 cells at 10 uM after 48 hrs by coulter counter method; conditions: A549, 48 h, read-out: GI; in short: as §1
[35] = test system: HL-60(TB); test: Growth inhibition of human HL-60(TB) cells at 10 uM after 48 hrs by coulter counter method; conditions: HL-60, 48 h, read-out: GI
In short: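 Single-dose screen on the NCI 60-line panel (leukemia subpanel). Compound is dissolved in DMSO and diluted in PBS, with final DMSO below 1%. Duplicate wells hold 6 × 10⁴ cells/ml at 37 °C, 5% CO₂, for 48 h. Cells are counted by Coulter counter after 10-fold saline dilution. Read-out is percent growth versus PBS/DMSO controls, expressed as % growth inhibition.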

[36] = test system: SK-MEL-28; test: Growth inhibition of human SK-MEL-28 cells at 10 uM after 48 hrs by coulter counter method; conditions: SK-MEL-28, 48 h, read-out: GI; in short: as §1
[37] = test system: NCI-H322M; test: Growth inhibition of human NCI-H322M cells at 10 uM after 48 hrs by coulter counter method; conditions: read-out: GI; in short: as §1
[38] = test system: NCI-H226; test: Growth inhibition of human NCI-H226 cells at 10 uM after 48 hrs by coulter counter method; conditions: NCI-H226, 48 h, read-out: GI; in short: as §1
[39] = test system: OVCAR-8; test: Growth inhibition of human OVCAR8 cells at 10 uM after 48 hrs by coulter counter method; conditions: OVCAR-8, 48 h, read-out: GI; in short: as §1
[40] = test system: MOLT-4; test: Growth inhibition of human MOLT4 cells at 10 uM after 48 hrs by coulter counter method; conditions: MOLT-4, 48 h, read-out: GI; in short: as §1
[41] = test system: NCI-H522; test: Growth inhibition of human NCI-H522 cells at 10 uM after 48 hrs by coulter counter method; conditions: NCI-H522, 48 h, read-out: GI; in short: as §1
[42] = test system: SK-MEL-5; test: Growth inhibition of human SK-MEL-5 cells at 10 uM after 48 hrs by coulter counter method; conditions: SK-MEL-5, 48 h, read-out: GI; in short: as §1
[43] = test system: HCT-116; test: Growth inhibition of human HCT116 cells at 10 uM after 48 hrs by coulter counter method; conditions: HCT-116, 48 h, read-out: GI; in short: as §1
[44] = test system: KM12; test: Growth inhibition of human KM12 cells at 10 uM after 48 hrs by coulter counter method; conditions: KM12, 48 h, read-out: GI; in short: as §1
[45] = test system: U-251; test: Growth inhibition of human U251 cells at 10 uM after 48 hrs by coulter counter method; conditions: U-251, 48 h, read-out: GI; in short: as §1

SMILES: O=C1CN2N=C(c3ccc(Cl)cc3)SC2=N1
- inhibition of growth at 10 µM [1]: 43.5%
- inhibition of growth at 10 µM [2]: 39.5%
- growth inhibition (GI) [3]: Active
- inhibition of growth at 10 µM [4]: 62.5%
- inhibition of growth at 10 µM [5]: 13%
- inhibition of growth at 10 µM [6]: 22%
- inhibition of growth at 10 µM [7]: < 10%
- inhibition of growth at 10 µM [8]: < 10%
- inhibition of growth at 10 µM [9]: 16.5%
- growth inhibition (GI) [10]: Active
- inhibition of growth at 10 µM [11]: < 10%
- inhibition of growth at 10 µM [12]: 14.9%
- inhibition of growth at 10 µM [13]: < 10%
- inhibition of growth at 10 µM [14]: 25.7%
- growth inhibition (GI) [15]: Active
- inhibition of growth at 10 µM [16]: 20.1%
- inhibition of growth at 10 µM [17]: 17.3%
- inhibition of growth at 10 µM [18]: < 10%
- inhibition of growth at 10 µM [19]: < 10%
- inhibition of growth at 10 µM [20]: 11.7%
- inhibition of growth at 10 µM [21]: 18.8%
- inhibition of growth at 10 µM [22]: 18.2%
- inhibition of growth at 10 µM [23]: 51.2%
- inhibition of growth at 10 µM [24]: 31.4%
- inhibition of growth at 10 µM [25]: 38.6%
- inhibition of growth at 10 µM [26]: < 10%
- inhibition of growth at 10 µM [27]: 20.7%
- growth inhibition (GI) [28]: Active
- inhibition of growth at 10 µM [29]: 32.5%
- inhibition of growth at 10 µM [30]: < 10%
- inhibition of growth at 10 µM [31]: < 10%
- inhibition of growth at 10 µM [32]: 31.1%
- inhibition of growth at 10 µM [33]: 25.7%
- inhibition of growth at 10 µM [34]: < 10%
- inhibition of growth at 10 µM [35]: < 10%
- inhibition of growth at 10 µM [36]: < 10%
- inhibition of growth at 10 µM [37]: 31%
- inhibition of growth at 10 µM [38]: 11.4%
- inhibition of growth at 10 µM [39]: 39.8%
- inhibition of growth at 10 µM [40]: 24%
- inhibition of growth at 10 µM [41]: 32.4%
- inhibition of growth at 10 µM [42]: 21.2%
- inhibition of growth at 10 µM [43]: 39.9%
- inhibition of growth at 10 µM [44]: 38.3%
- inhibition of growth at 10 µM [45]: 19.9%
